Results on twelve compounds are retold here after ChEMBL document CHEMBL4304833, “Development of Kinase Inactive PD173955 Analogues for Reducing Production of Aβ Peptides” (ACS Med Chem Lett, 2019).

A word on the inhibition: it is the change of the read-out against control, counted positive when it falls.

The source made the active and inactive calls. The rule behind the calls is not given here.

The target in series [1] is Proto-oncogene tyrosine-protein kinase Src (Homo sapiens) (UniProt P12931). Nature of the series: Inhibition of Src (unknown origin) assessed as residual activity at 1 uM relative to control.
The species named for series [2] is Homo sapiens. The series can be described thus: Inhibition of Abl (unknown origin) assessed as residual activity at 1 uM relative to control.
Series [3] can be described thus: Cytotoxicity against mouse N2a695 cells assessed as reduction in cell viability at 1 uM incubated for 5 and 24 hrs by MTT assay. It is filed as cell-based. A digest of the protocol: (§1)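 Viability of N2a cells by MTT assay after 5 h and 24 h incubation with compound (10 μM; one comparator at 1 μM), scored as number of viable cells.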
(Tetrazolium dyes change colour on reduction, which living cells bring about.)

Series [4] is filed under the species Homo sapiens. Nature of the series: Inhibition of Abl (unknown origin) assessed as residual activity at 10 uM relative to control. A digest of the protocol: (§2)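 Abl and Src kinase activity measured by an outside service with compounds at 10 μM; activity reported relative to control.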
Series [5] deals with Beta-secretase 1 (Mus musculus) (UniProt P56818). The series can be described thus: Inhibition of BACE1 in mouse N2a695 cells transfected with human APP-FL assessed as reduction in Abeta42 production at 10 uM incubated for 5 hrs by ELISA. It is filed as cell-based. The procedure, abridged: (§3)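 N2a cells transfected with human APP-FL or APP-C99 treated with compounds at 10 μM. Aβ40 and Aβ42 in supernatants measured by ELISA; controls were BACE inhibitor MK8931 0.5 μM and γ-secretase inhibitor DAPT 1 μM.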

The target is the same in series [6]. The series can be described thus: Inhibition of BACE1 in mouse N2a695 cells assessed as reduction in Abeta42 production at 10 uM incubated for 5 hrs by ELISA relative to control. Format: cell-based. A digest of the protocol: (§4)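 N2a695 cells treated with compound (10 μM, or 20 μM for reference compound). Aβ42 in cell supernatant measured by human Aβ ELISA.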
In general terms: In an ELISA, binding on a coated surface is turned into a signal by an enzyme label.

The target is the same in series [7]. Nature of the series: Inhibition of BACE1 in mouse N2a695 cells transfected with human APP-C99 assessed as reduction in Abeta42 production at 10 uM incubated for 5 hrs by ELISA. It is filed as cell-based. A digest of the protocol: as §3
For series [8] the target is unchanged. The series can be described thus: Inhibition of BACE1 in mouse N2a695 cells assessed as reduction in Abeta40 production at 10 uM incubated for 5 hrs by ELISA relative to control. It is filed as cell-based.
The target is the same in series [9]. Nature of the series: Inhibition of BACE1 in mouse N2a695 cells assessed as reduction in Abeta40 production transfected with human APP-C99 at 10 uM incubated for 5 hrs by ELISA. It is filed as cell-based. A digest of the protocol: as §3
Series [10] can be described thus: Cytotoxicity against mouse N2a695 cells assessed as reduction in cell viability at 10 uM incubated for 24 hrs by MTT assay. Format: cell-based. The procedure, abridged: as §1
In series [11] the target is Beta-secretase 1 (Mus musculus) (UniProt P56818). Nature of the series: Inhibition of BACE1 in mouse N2a695 cells assessed as reduction in Abeta42 production at 5 uM pretreated with BACE IV for 1 hr and measured after 5 hrs by ELISA. Format: cell-based. A digest of the protocol:
(§5)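 N2a695 cells preincubated 1 h with DMSO or 0.5 μM BACE IV, then given fresh medium containing 5 μM compound. Aβ40 and Aβ42 measured by human Aβ ELISA as percent of DMSO or BACE IV-pretreated DMSO control. Duplicate or triplicate wells; average of three independent experiments.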

The target of series [12] is Proto-oncogene tyrosine-protein kinase Src (Homo sapiens) (UniProt P12931). Nature of the series: Inhibition of Src (unknown origin) assessed as residual activity at 10 uM relative to control. The procedure, abridged: as §2
For series [13], the target named is Beta-secretase 1 (Mus musculus) (UniProt P56818). Nature of the series: Inhibition of BACE1 in mouse N2a695 cells assessed as reduction in Abeta40 production at 5 uM pretreated with BACE IV for 1 hr and measured after 5 hrs by ELISA. It is filed as cell-based. A digest of the protocol:
as §5

Series [14] can be described thus: Cytotoxicity against mouse N2a695 cells assessed as reduction in cell viability at 10 uM incubated for 5 hrs by MTT assay. It is filed as cell-based. A digest of the protocol:
as §1

Series [15] has as its target Beta-secretase 1 (Mus musculus) (UniProt P56818). Nature of the series: Inhibition of BACE1 in mouse N2a695 cells assessed as reduction in Abeta40 production at 10 uM incubated for 6 hrs by ELISA. Format: cell-based.
The target is the same in series [16]. The series can be described thus: Inhibition of BACE1 in mouse N2a695 cells assessed as reduction in Abeta40 production transfected with human APP-FL at 10 uM incubated for 5 hrs by ELISA. It is filed as cell-based. A digest of the protocol:
as §3

For series [17] the target is unchanged. Nature of the series: Inhibition of BACE1 in mouse N2a695 cells assessed as reduction in Abeta40 production at 20 uM incubated for 5 hrs by ELISA. Format: cell-based.
The species named for the next series is Mus musculus. Nature of the series: Inhibition of Abeta42 production in mouse N2a695 cells at 20 uM incubated for 5 hrs by ELISA. It is filed as functional, cell-based. The procedure, abridged:
as §4

Chain of Beta-secretase 1 (Mus musculus) (P56818 whole entry): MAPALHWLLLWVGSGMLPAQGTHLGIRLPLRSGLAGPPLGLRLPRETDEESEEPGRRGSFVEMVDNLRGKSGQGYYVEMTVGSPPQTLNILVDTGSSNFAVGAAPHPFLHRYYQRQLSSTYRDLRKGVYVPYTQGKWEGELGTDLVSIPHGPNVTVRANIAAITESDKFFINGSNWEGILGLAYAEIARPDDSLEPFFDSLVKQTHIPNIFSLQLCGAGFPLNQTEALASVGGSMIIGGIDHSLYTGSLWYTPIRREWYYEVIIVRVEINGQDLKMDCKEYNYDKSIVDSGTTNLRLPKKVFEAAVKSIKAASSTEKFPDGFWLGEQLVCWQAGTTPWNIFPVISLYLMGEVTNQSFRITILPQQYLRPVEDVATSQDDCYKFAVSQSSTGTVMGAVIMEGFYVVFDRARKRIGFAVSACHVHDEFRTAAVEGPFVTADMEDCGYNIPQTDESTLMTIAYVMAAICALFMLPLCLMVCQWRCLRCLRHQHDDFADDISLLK
Chain of Proto-oncogene tyrosine-protein kinase Src (Homo sapiens) (P12931 2-536 limits assumed): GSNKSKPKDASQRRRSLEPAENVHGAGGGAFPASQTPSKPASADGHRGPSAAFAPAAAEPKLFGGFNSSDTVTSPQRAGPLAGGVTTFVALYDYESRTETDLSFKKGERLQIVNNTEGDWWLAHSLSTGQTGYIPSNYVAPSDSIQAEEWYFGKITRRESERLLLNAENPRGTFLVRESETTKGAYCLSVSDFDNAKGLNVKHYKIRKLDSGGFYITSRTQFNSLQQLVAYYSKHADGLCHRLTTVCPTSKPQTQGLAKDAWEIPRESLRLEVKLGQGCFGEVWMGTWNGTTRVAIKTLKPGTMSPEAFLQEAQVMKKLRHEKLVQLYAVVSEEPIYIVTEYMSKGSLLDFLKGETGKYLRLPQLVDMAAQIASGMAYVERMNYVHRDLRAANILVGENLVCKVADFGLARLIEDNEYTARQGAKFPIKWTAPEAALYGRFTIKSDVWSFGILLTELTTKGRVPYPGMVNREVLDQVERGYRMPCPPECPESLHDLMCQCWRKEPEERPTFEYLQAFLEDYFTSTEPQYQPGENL

With `CSc1cccc(Nc2ncc3cc(-c4c(Cl)cccc4Cl)c(=O)n(C)c3n2)c1`, the Activity is 99.5% in series [1], 99.7% in the series listed under Homo sapiens [2] and “Non-Toxic” in series [3].
Take `Cn1c(=O)c(-c2c(Cl)cc(NC(=O)OC(C)(C)C)cc2Cl)cc2cnc(N3CCN(c4ccncc4)CC3)nc21`: the Activity is 0% in the series filed under Homo sapiens [4], “Non-Toxic” in series [10], 8% in [12] and “Non-Toxic” in [14]. The inhibition entry in series [5], in series [7], in series [11], in series [13], in [15] and in series [16] was “Active” each time. The inhibition in series [6] and in series [8] was over 50% in each case. For the same compound, the inhibition entry in series [9] was “inactive”.
On to `Cl.Cn1c(=O)c(-c2c(Cl)cccc2Cl)cc2cnc(N3CCN(C4CCNCC4)CC3)nc21`, for which the Activity result in series [10] and in [14] was “Non-Toxic” throughout. For the same compound, the inhibition entry in series [15] is “Active”.
Turning to `CN1CCC(N2CCN(c3ncc4cc(-c5c(Cl)cccc5Cl)c(=O)n(C)c4n3)CC2)CC1`, the Activity was 20.8% in the series filed under Homo sapiens [4], “Non-Toxic” in series [10], 10.5% in series [12] and “Non-Toxic” in series [14]. Also, the inhibition in series [6] and in series [8] was over 50% throughout. In addition, the inhibition entry in series [15] is “Active”.
For `CN1CCN(c2ncc3cc(-c4c(Cl)cc(NC(=O)C(C)(C)C)cc4Cl)c(=O)n(C)c3n2)CC1`, the Activity result in series [10] and in [14] was “Non-Toxic” in each case. The inhibition entry in [15] is “Active”.
On to `Cn1c(=O)c(-c2c(Cl)cccc2Cl)cc2cnc(N3CCC(N4CCCCC4)CC3)nc21`, for which the Activity entry in series [10] and in series [14] was “Non-Toxic” throughout. In addition, the inhibition entry in series [15] was “Active”.
For the compound `CN1CCC(N2CCN(c3ncc4cc(-c5c(Cl)cc(NC(=O)OC(C)(C)C)cc5Cl)c(=O)n(C)c4n3)CC2)CC1`, the Activity in the series listed under Homo sapiens [4] is 8.5%; in series [10], “Toxic”; in series [12] it was 10.4%; in series [14] it was “Non-Toxic”. Further, the inhibition in series [6] and in series [8] was over 50% in each case. Also, the inhibition entry in [15] was “Active”.
Take `Cn1c(=O)c(-c2c(Cl)cccc2Cl)cc2cnc(N3CCNCC3)nc21`: the inhibition result in [5], in [7], in series [11], in [17], in [13] and in series [16] was “Active” in each case. For the same compound, the inhibition entry in the series filed under Mus musculus is “Active”. For the same compound, the inhibition entry in series [9] is “inactive”. Besides, the Activity entry in series [10] and in series [14] was “Non-Toxic” in each case.
`Cc1ccc(NC(=O)c2ccc(CN3CCN(C)CC3)cc2)cc1Nc1nccc(-c2cccnc2)n1`: the inhibition result in series [15] was “Active”.
As for `CN1CCN(c2ncc3cc(-c4cc(Cl)cc(Cl)c4)c(=O)n(C)c3n2)CC1`, the Activity entry in series [10] and in series [14] was “Non-Toxic” in each case. Further, in series [15], the inhibition result was “Active”.
Regarding `CN1CCC(N2CCN(c3ncc4cc(-c5c(Cl)cc(NC(=O)C(C)(C)C)cc5Cl)c(=O)n(C)c4n3)CC2)CC1`, the Activity in the series filed under Homo sapiens [4] is 3.2%; in series [10], “Non-Toxic”; in series [12] it was 8.9%; in series [14], “Non-Toxic”. The inhibition entry in series [5], in series [7], in series [11], in series [13], in series [15] and in series [16] was “Active” in each case. The inhibition in series [6] and in [8] was over 50% throughout. Further, the inhibition entry in series [9] was “inactive”.
Turning to `Cn1c(=O)c(-c2c(Cl)cccc2Cl)cc2cnc(N3CCN(Cc4ccccc4)CC3)nc21`, the figures for the Activity entry in [10] and in [14] were “Toxic” and “Non-Toxic”, respectively. Also, the inhibition result in [15] is “Active”.
